Compound activity: PubChem BioAssay, Broad Institute
C2C12 statin: suppressors of simvastatin-induced myotoxicity in C2C12 myotubes. rescue of ATP level, % at 7.49 µM. ATP luminescence, 48 h; scaled: DMSO 0, geranylgeraniol control 100. 0.78% of 330,000 active;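 active = mean ATP rescue above about 67%, or every replicate alone reaching that limit, limit read from the data, passing the limit was not always enough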;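 note: myotubes were challenged with 10 µM simvastatin during compound exposure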
rRNA inh HTS: inhibitors of bacterial rRNA selective over humanized ribosomes; GFP signal change (wild-type ribosome), % (no concentration beside the values); AID 720706; E. coli WT GFP vs humanized-ribosome RFP mutants, fluorescence, 24 h; stronger effect = lower value; DMSO median 0, no signal -100; 1.6% of 350,000 active;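 active = significant combined selectivity score with lowered wild-type GFP, culture density cut under 30%, mutant RFP and density less affected; inactive = any of these conditions unmet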
E-selectin induc: E-selectin induction on HUVECs; HUVEC E-selectin immunofluorescence imaging; normalized: neutral wells 0, TNF-alpha wells 100; activation, % at 7.58 µM; 0.37% of 260,000 active; AID 686992;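 active = mean E-selectin-positive cell signal at least 10% of the positive control, reached in at least 60% of replicates, without over 20% cell loss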
Target sequence (P16581 whole entry, looked up): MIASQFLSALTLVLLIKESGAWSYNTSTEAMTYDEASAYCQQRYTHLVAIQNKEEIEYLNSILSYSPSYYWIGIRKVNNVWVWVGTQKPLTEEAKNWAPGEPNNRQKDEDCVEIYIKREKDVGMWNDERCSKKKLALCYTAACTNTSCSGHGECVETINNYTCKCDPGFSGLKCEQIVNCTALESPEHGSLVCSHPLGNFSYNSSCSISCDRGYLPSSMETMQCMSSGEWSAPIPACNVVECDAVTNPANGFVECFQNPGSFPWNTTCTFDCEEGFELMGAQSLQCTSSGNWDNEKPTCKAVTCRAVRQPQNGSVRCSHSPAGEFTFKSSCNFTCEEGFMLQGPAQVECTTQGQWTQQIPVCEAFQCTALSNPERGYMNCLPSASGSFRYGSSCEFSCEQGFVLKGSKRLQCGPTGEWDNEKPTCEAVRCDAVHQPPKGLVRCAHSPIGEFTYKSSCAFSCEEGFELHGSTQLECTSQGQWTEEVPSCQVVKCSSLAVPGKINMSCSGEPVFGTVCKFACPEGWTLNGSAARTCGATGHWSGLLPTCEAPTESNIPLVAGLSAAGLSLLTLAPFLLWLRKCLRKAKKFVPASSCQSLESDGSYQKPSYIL
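Test system: HUVEC | Signal: Immunofluorescence imaging | Read-out: Percent E-selectin-positive cells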
SIRT5 block: inhibitors of human sirtuin-5 desuccinylase. 1.1% of 330,000 active. AID 652115. Q9NXA8. inhibition, % at 15 µM. Purified SirT5, succinyl-peptide AMC, trypsin-coupled fluorescence; in the data active = inhibition above about 15%
FN deposit inh: fibronectin deposition inhibition. AH1F fibroblasts, Alexa488-fibronectin deposition fluorescence, overnight. AID 743247. 0.086% of 350,000 active. inhibition, % at 12.6 µM;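 active = mean inhibition across replicates of 30% or more, regardless of how many single replicates reach that level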;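 note: positive control wells lacked labelled fibronectin entirely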
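test system = AH1F fibroblasts assembling fluorescent fibronectin matrix | quantity = 10000 AH1F cells per well | buffer or medium = DMEM plus 2% serum, read in PBS | doses = single dose, pinned | incubation = 1 h cell attachment, overnight exposure to compound and label | detection = fluorescence at 485 nm excitation, 525 nm emission | read-out basis = inhibition from reduced deposited-fibronectin fluorescence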
FGF22 binding: binders of recombinant human FGF22 by thermal shift; 1.5% of 340,000 active; AID 651658; SYPRO orange fluorescence; percent of sucrose octasulfate shift, DMSO zero; Q9HCT0; activity (Tm shift, normalised), % at 9.99 µM;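 active = mean Tm shift, scaled 0 neutral to 100 positive control, at about 1.3% or above, every replicate too, limit read from the data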
Active calls of the source: *. Rows were chosen to be rich in hits. Some 4% of all compounds tested hit in one or more screens of this group.

Results for Nc1nc(CN2CCN(c3ccccc3)CC2)nc(N2CCCc3ccccc32)n1 ?
C2C12 statin: 3; E-selectin induc: -1; FN deposit inh: 0

What do the screens show for `Cc1cc(=O)oc2c3c(cc(OCC(=O)N[C@@H](Cc4ccccc4)C(=O)O)c12)OC(C)(C)CC3`?
C2C12 statin: 8; rRNA inh HTS: -31*; SIRT5 block: -51; FGF22 binding: -1

How did O=C(/C=C\c1ccccc1OC(=O)c1ccccc1F)c1cc2ccccc2o1 do in these assays?
C2C12 statin: 7; rRNA inh HTS: -23*; SIRT5 block: -6; FN deposit inh: -5; FGF22 binding: 0

What do the screens show for `O=C(O)c1ccc2c(c1)N(Cc1ccc(F)cc1)C(=O)c1ccccc1S2`?
C2C12 statin: 8; rRNA inh HTS: -20*; SIRT5 block: 0; FN deposit inh: -2

How did Cc1ccc(C(=O)N/C(=C\c2cccc([N+](=O)[O-])c2)C(=O)Nc2cccc(C(=O)O)c2)cc1 do in these assays?
C2C12 statin: -4; rRNA inh HTS: -2; E-selectin induc: 0; SIRT5 block: -3; FN deposit inh: -2; FGF22 binding: 0

Results for C[C@H](CO)N1C[C@H](C)[C@@H](CN(C)C(=O)NC2CCCCC2)Oc2ccc(NC(=O)C3CC3)cc2CC1=O ?
C2C12 statin: -32; rRNA inh HTS: 5; E-selectin induc: 0; SIRT5 block: -2; FGF22 binding: 0

How did O=C(NC(CC1CCCCC1)C(=O)O)c1ccccc1 (centres undefined) do in these assays?
C2C12 statin: 6; rRNA inh HTS: 11; E-selectin induc: 0; SIRT5 block: -2; FN deposit inh: -13; FGF22 binding: 44*

What do the screens show for `COc1ccccc1CN(C)CC(=O)Nc1ccc(Cl)cc1F`?
rRNA inh HTS: -44; E-selectin induc: 1; SIRT5 block: 1; FN deposit inh: 6

What do the screens show for `C[C@@H]1CN([C@H](C)CO)C(=O)c2cc(NS(=O)(=O)c3cccs3)ccc2O[C@@H]1CN(C)Cc1ccc(Oc2ccccc2)cc1`?
C2C12 statin: 24; rRNA inh HTS: 7; E-selectin induc: -13; SIRT5 block: 0; FGF22 binding: 0

What do the screens show for `Cc1ccc(C(C)C)c(OCC(=O)N/N=C/C2CCCCC2)c1`?
rRNA inh HTS: 3; SIRT5 block: -2; FN deposit inh: -2; FGF22 binding: 43*

How did CCC(CO)Oc1cc(NC(=O)c2cccc(OC)c2)c2ncn(C(C)C)c2c1 (centres undefined) do in these assays?
C2C12 statin: -7; rRNA inh HTS: -17; E-selectin induc: 0; FN deposit inh: -44; FGF22 binding: 0

How did Cc1cc(Sc2nnc(/N=C/N(C)C)s2)c2ccccc2n1 do in these assays?
rRNA inh HTS: -20*; E-selectin induc: 0; SIRT5 block: 4; FN deposit inh: -3; FGF22 binding: 0

Results for NC(=O)COC(=O)CSc1cccc2cccc(Cl)c12 ?
rRNA inh HTS: -29*; E-selectin induc: 3; SIRT5 block: -2; FN deposit inh: -6; FGF22 binding: -1

How did O=C(NCCS(=O)(=O)N1CCN(c2ccc(F)cc2)CC1)c1ccc(Br)o1 do in these assays?
C2C12 statin: 21; rRNA inh HTS: -26; E-selectin induc: -2; SIRT5 block: 5; FN deposit inh: 34*; FGF22 binding: 0

Results for C/C(=N/NC(=O)c1ccco1)c1cccc(NC(=O)c2ccc(C)s2)c1 ?
rRNA inh HTS: -12; SIRT5 block: 0; FN deposit inh: 2; FGF22 binding: 1.5*

What do the screens show for `Cc1ccc(NC(=O)CC2Nc3ccccc3NC2=O)cc1Cl` (centres undefined)?
C2C12 statin: -20

What do the screens show for `C[C@H]1CN([C@@H](C)CO)C(=O)c2cc(C3=CCCC3)cnc2O[C@H]1CN(C)C(=O)Nc1cccc(F)c1`?
C2C12 statin: 3; rRNA inh HTS: -2; E-selectin induc: 0; SIRT5 block: 0; FN deposit inh: 4; FGF22 binding: 0

What do the screens show for `C[C@H](CO)N1C[C@H](C)[C@@H](CN(C)C(=O)CC2CC2)Oc2cc(-c3cccnc3)ccc2S1(=O)=O`?
C2C12 statin: 8; rRNA inh HTS: 2; E-selectin induc: 0; SIRT5 block: -4; FGF22 binding: 0

What do the screens show for `Cc1noc(C)c1COc1ccc(C(=O)N2CCN(S(=O)(=O)c3cccc(F)c3)CC2)cc1`?
C2C12 statin: 3; rRNA inh HTS: -6; E-selectin induc: 0; SIRT5 block: 28*; FN deposit inh: 6

How did C[C@H]1CN([C@@H](C)CO)C(=O)c2cc(NC(=O)Cn3cnnn3)ccc2O[C@@H]1CN(C)Cc1ccc2c(c1)OCO2 do in these assays?
C2C12 statin: 4; rRNA inh HTS: 0; E-selectin induc: 38*; SIRT5 block: 3; FGF22 binding: 0

Results for CC(C)NC(=O)N(C)C[C@H]1Oc2ccccc2CC(=O)N(C)C[C@H]1C ?
rRNA inh HTS: 0; FN deposit inh: 5

What do the screens show for `Fc1ccccc1OCCCN1CCOCC1`?
C2C12 statin: 169*; FN deposit inh: 4

Results for O=C(CSc1nc2c(cnn2-c2ccc(F)cc2)c(=O)[nH]1)N1CCCCC1 ?
C2C12 statin: -6; rRNA inh HTS: -5; E-selectin induc: 0; SIRT5 block: -2; FN deposit inh: 8; FGF22 binding: 0

How did Cc1ccc(C(C(=O)NC2CCCCC2)N(C(=O)c2csnn2)C2CC2)cc1 (centres undefined) do in these assays?
C2C12 statin: 18; rRNA inh HTS: -7; E-selectin induc: 1; SIRT5 block: -1; FN deposit inh: 1; FGF22 binding: 0

Results for O=C(NC(=S)NCc1ccco1)c1ccc([N+](=O)[O-])cc1 ?
rRNA inh HTS: -5.5*; E-selectin induc: 0; FN deposit inh: -5; FGF22 binding: 0

Results for COC(=O)[C@@H](NC(=O)NC(C)CCc1ccccc1)C(C)C (some centres undefined) ?
C2C12 statin: 93*
